pIC50: −log10 of the molar value.
Legend:
[1] = tested on: Monoamine transporters; serotonin & dopamine; test: Ratio between the IC50 values of SERT and DAT; assay type: protein assay
Method in brief: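 Selectivity ratio: SERT IC50 ([3H]citalopram) divided by DAT IC50 ([3H]WIN 35,428). Both IC50s come from binding in male Sprague–Dawley rat striatal membranes under identical conditions, each by nonlinear curve fitting of at least five concentrations, three independent experiments in triplicate.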

[2] = target: Sodium-dependent serotonin transporter (Rattus norvegicus, UniProt P31652); test: Inhibitory activity against serotonin transporter (SERT) labeled with [3H]-citalopram in rat brain striatal membrane.; assay type: cell membranes
Sequence of Sodium-dependent serotonin transporter (P31652 whole entry): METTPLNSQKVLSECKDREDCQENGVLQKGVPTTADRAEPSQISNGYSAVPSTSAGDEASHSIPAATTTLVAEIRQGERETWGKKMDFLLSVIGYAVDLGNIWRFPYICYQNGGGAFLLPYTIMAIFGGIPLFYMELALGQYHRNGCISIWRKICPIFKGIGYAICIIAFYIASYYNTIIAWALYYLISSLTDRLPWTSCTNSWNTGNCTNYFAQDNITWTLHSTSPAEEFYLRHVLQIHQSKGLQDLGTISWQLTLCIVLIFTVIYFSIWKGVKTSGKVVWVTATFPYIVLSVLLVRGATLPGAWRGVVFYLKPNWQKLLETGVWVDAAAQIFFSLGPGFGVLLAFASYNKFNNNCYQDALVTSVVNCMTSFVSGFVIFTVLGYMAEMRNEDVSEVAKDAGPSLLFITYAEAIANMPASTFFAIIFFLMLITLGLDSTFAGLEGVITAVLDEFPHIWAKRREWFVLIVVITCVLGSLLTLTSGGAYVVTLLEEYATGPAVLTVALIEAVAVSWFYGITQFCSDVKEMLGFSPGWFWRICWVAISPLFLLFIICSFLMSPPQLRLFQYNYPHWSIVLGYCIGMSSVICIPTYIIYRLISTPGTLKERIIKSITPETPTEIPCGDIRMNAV

[3] = target: Sodium-dependent dopamine transporter (Rattus norvegicus, UniProt P23977); test: Inhibitory activity against dopamine transporter (DAT) labeled with [3H]WIN-35428 in rat brain striatal membrane.; assay type: cell membranes
Sequence of Sodium-dependent dopamine transporter (P23977 whole entry): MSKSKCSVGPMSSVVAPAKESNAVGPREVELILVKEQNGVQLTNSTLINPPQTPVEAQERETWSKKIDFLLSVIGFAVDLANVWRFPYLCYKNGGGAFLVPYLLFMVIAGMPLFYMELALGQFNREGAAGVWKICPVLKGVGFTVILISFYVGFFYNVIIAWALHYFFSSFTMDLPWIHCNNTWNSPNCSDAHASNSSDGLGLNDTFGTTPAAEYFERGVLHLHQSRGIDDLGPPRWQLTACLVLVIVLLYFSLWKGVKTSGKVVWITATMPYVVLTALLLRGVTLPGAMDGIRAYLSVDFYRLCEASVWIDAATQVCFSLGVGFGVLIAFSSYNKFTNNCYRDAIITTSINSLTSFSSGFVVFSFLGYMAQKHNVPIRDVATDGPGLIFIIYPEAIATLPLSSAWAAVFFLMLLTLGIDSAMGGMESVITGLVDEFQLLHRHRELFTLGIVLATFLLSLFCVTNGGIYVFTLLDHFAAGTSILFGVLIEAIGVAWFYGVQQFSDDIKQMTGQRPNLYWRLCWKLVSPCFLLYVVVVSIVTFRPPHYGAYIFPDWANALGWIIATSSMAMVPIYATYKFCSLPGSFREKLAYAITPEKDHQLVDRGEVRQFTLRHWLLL

SMILES	Ratio [1]	pIC50 [2]	pIC50 [3]
Fc1ccc(C=CCN2CCC(CCOC(c3ccccc3)c3ccccc3)CC2)cc1	19	6.69	7.97
c1ccc(C(OCCC2CCN(CCCc3cccnc3)CC2)c2ccccc2)cc1	6.5	6.71	7.52
Fc1ccc(C(OCCC2CCN(CCCc3ccccc3)CC2)c2cccs2)cc1 (configuration not stated)	7.3	7.07	7.93
C(=Cc1cccs1)CN1CCC(CCOC(c2ccccc2)c2ccccc2)CC1	29.6	6.54	8.01
Fc1ccc(CCCN2CCC(CCOC(c3ccccc3)c3ccccc3)CC2)cc1	33.8	6.65	8.18
C(=Cc1ccccc1)CN1CCC(CCOC(c2ccccc2)c2ccccc2)CC1	22.9	6.63	8.00
Fc1ccc(C(OCCC2CCN(CC=Cc3ccccc3)CC2)c2ccc(F)cc2)cc1	6.5	6.57	7.38
Fc1ccc(C=CCN2CCC(CCOC(c3ccc(F)cc3)c3ccc(F)cc3)CC2)cc1	5	7.12	7.82
c1ccc(CCCN2CCC(CCOC(c3ccccc3)c3cccs3)CC2)cc1 (configuration not stated)	30	6.74	8.22

— ChEMBL document CHEMBL1131564, “Potent and selective ligands for the dopamine transporter (DAT): structure-activity relationship studies of novel 4-[2-(diphenylmethoxy)ethyl]-1-(3-phenylpropyl)piperidine analogues” (J Med Chem, 1998)
